Consider 20 compounds from ChEMBL document CHEMBL4251647, “Synthesis, anticancer activity and mechanism of action of new thiazole derivatives” (Eur J Med Chem, 2018).

Experiment [1] concerns HEp-2. Description: Cytotoxicity against human Hep2 cells assessed as inhibition of cell viability after 72 hrs by MTT assay. The experiment is classed as functional, cell-based. The conditions noted are these: HEp-2, 72 h. The essentials: (§1)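 MTT assay. Leukaemic lines were seeded at 3 x 10^5 cells/mL and adherent lines at 1 x 10^5 cells/mL, then preincubated 24 h. Compounds were added at 0.098–25.0 µg/mL for 72 h, with MTT for the last 3 h. Formazan was dissolved in DMSO and read at 560 nm. IC50 came from regression; triplicate, two independent experiments.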
(In general: Tetrazolium assays rely on reduction of a dye to a coloured formazan, in cell work by metabolically active cells.)

The test system of experiment [2] is K562. Description: Cytotoxicity against human K562 cells assessed as inhibition of cell viability at 25 ug/ml after 72 hrs by MTT assay relative to control. The experiment is classed as functional. The note with it: K562, 72 h. The essentials:
(§2)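 Single-concentration MTT screen at 25 µg/mL for 72 h. Seeding was 3 x 10^5 cells/mL (HL-60, K562) or 1 x 10^5 cells/mL (adherent), with 24 h preincubation. MTT was added for the final 3 h, formazan dissolved in DMSO and absorbance read at 560 nm. Results are given as percent inhibition ± SD.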

The subject of experiment [3] is K562. Description: Cytotoxicity against human K562 cells assessed as inhibition of cell viability after 72 hrs by MTT assay. The experiment is classed as functional, cell-based. The conditions noted are these: K562, 72 h. The essentials: as §1
The subject of experiment [4] is HL-60. Description: Cytotoxicity against human HL60 cells assessed as inhibition of cell viability at 25 ug/ml after 72 hrs by MTT assay relative to control. The experiment is classed as functional. The conditions noted are these: HL-60, 72 h. The gist of the method: as §2
Experiment [5] relates to NCI-H292. Description: Cytotoxicity against human NCI-H292 cells assessed as inhibition of cell viability at 25 ug/ml after 72 hrs by MTT assay relative to control. The experiment is classed as functional. The note with it: NCI-H292, 72 h. The essentials: as §2
The test system of experiment [6] is PBMC. Description: Cytotoxicity against human PBMC cells assessed as inhibition of cell viability after 72 hrs by alamar blue assay. The experiment is classed as cell-based. The essentials: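 PBMC from healthy donors were grown in RPMI-1640 with 20% FBS and 2% phytohaemagglutinin, then plated at 10^6 cells/mL. After 24 h, compounds (0.048–25 µg/mL, in DMSO) were added for 72 h. Resazurin was added for the final 24 h and absorbance read at 570 and 595 nm as percent of control.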

For experiment [7], the system named is HT-29. Description: Cytotoxicity against human HT-29 cells assessed as inhibition of cell viability at 25 ug/ml after 72 hrs by MTT assay relative to control. The experiment is classed as functional. The conditions noted are these: HT-29, 72 h. The gist of the method: as §2
Experiment [8] relates to Erythrocyte. Description: Hemolytic activity in human erythrocytes after 1 hr by spectrophotometric method. The experiment is classed as ADME, cell-based. The gist of the method: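 Human erythrocytes as a 2% suspension in 0.85% NaCl with 10 mM CaCl2 were exposed to 0.78–250 µg/mL for 1 h at room temperature. After centrifugation, released haemoglobin in the supernatant was read at 540 nm. Triton X-100 (1%) served as positive control; EC50 is the concentration giving 50% haemolysis.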

Experiment [9] deals with NCI-H292. Description: Cytotoxicity against human NCI-H292 cells assessed as inhibition of cell viability after 72 hrs by MTT assay. The conditions noted are these: NCI-H292, 72 h. The experiment is classed as functional, cell-based. The gist of the method:
as §1

Experiment [10] has as its system HEp-2. Description: Cytotoxicity against human Hep2 cells assessed as inhibition of cell viability at 25 ug/ml after 72 hrs by MTT assay relative to control. The experiment is classed as functional. The note with it: HEp-2, 72 h. The essentials: as §2
The test system of experiment [11] is HT-29. Description: Cytotoxicity against human HT-29 cells assessed as inhibition of cell viability after 72 hrs by MTT assay. The experiment is classed as functional, cell-based. The conditions noted are these: HT-29, 72 h. The essentials: as §1
Experiment [12] has as its system HL-60. Description: Cytotoxicity against human HL60 cells assessed as inhibition of cell viability after 72 hrs by MTT assay. The experiment is classed as functional, cell-based. The note with it: HL-60, 72 h. The essentials:
as §1

Broadly, the IC50 is the concentration that inhibits the measured activity by half. The term inhibition denotes the share of the control response that was lost under treatment. Usually EC50 stands for the concentration that produces a half-maximal response. A high value points to a less potent agent.

Consider `O=[N+]([O-])c1cccc(-c2csc(N/N=C/c3ccc(C(F)(F)F)cc3)n2)c1`, for which the IC50 in experiment [1] was 34.2 µM; in experiment [3], 10.2 µM; in [6], 151 µM; in experiment [9], 22.8 µM; in [11], 23.9 µM; in [12], 29.3 µM. For the same compound, the inhibition at 25 µg/mL in [2] stood at 75.5%; in experiment [4], 77.4%; in experiment [5], 75.1%; in experiment [7], 79.4%; in [10], 84.3%. This compound came in with an EC50 in experiment [8] above 250 µg/mL.

With `FC(F)(F)c1ccc(/C=N/Nc2nc(-c3ccc(Br)cc3)cs2)cc1`, the inhibition at 25 µg/mL in [2] stood at 25%; in experiment [4] it was 46.7%; in experiment [5], 64.2%; in experiment [7], 67.4%; in experiment [10] it was 17.1%.

With `Fc1ccc(-c2cs/c(=N/N=C/c3ccc(C(F)(F)F)cc3)n2-c2ccccc2)cc1`, the inhibition at 25 µg/mL was found to be 59.1% in [2]; 26.2% in experiment [4]; 41.8% in experiment [5]; 74.6% in experiment [7]; 22% in experiment [10].

On to `Cc1ccc(-c2csc(N/N=C/c3ccc(C(F)(F)F)cc3)n2)cc1`, for which the inhibition at 25 µg/mL came to 20.9% in experiment [2]; 45.2% in [4]; 62.3% in experiment [5]; 42.7% in [7]; 59.9% in [10].

Turning to `FC(F)(F)c1ccc(/C=N/Nc2nc(-c3ccccc3)cs2)cc1`, the inhibition at 25 µg/mL in [4] was 40.6%; in [5], 49.8%; in [10] it was 34.7%.

Consider `COc1ccc(-c2csc(N/N=C/c3ccc(C(F)(F)F)cc3)n2)cc1`, for which the IC50 in experiment [1] was 11.3 µM; in experiment [3] it was above 66.2 µM; in experiment [6], 130 µM; in experiment [9], above 66.2 µM; in experiment [11], 22.7 µM; in experiment [12], 3.67 µM. In addition, the inhibition at 25 µg/mL in experiment [2] stood at 61.5%; in [4], 89.1%; in experiment [5] it was 68.5%; in experiment [7], 76.2%; in [10], 78.2%. Moreover, the EC50 in [8] was above 250 µg/mL.

Regarding `Fc1ccc(-c2csc(N/N=C/c3ccc(C(F)(F)F)cc3)n2)cc1`, the inhibition at 25 µg/mL is 61.6% in [2]; 58.1% in experiment [4]; 78.8% in experiment [5]; 70.1% in experiment [7]; 62.6% in experiment [10].

With `Cn1c(-c2ccc(Cl)cc2Cl)cs/c1=N/N=C/c1ccc(C(F)(F)F)cc1`, the inhibition at 25 µg/mL in experiment [2] was found to be 69.7%; in [4] it was 43.5%; in experiment [5], 35.7%; in experiment [7] it was 52.7%; in experiment [10] it was 33.5%.

Regarding `FC(F)(F)c1ccc(/C=N/N=c2/scc(-c3ccc(Cl)cc3Cl)n2-c2ccccc2)cc1`, the inhibition at 25 µg/mL in experiment [4] worked out at 14.4%; in experiment [5] it was 38.5%.

Consider `Cc1sc(N/N=C/c2ccc(C(F)(F)F)cc2)nc1-c1ccccc1`, for which the inhibition at 25 µg/mL in experiment [2] came to 25%; in experiment [4], 30.9%; in [5], 60.9%; in experiment [7], 46.2%; in experiment [10], 29.5%.

As for `Cn1c(-c2ccc([N+](=O)[O-])cc2)cs/c1=N/N=C/c1ccc(C(F)(F)F)cc1`, the IC50 in experiment [1] is 26.4 µM; in experiment [3] it was above 61.4 µM; in [6] it was 140 µM; in [9], above 61.4 µM; in [11], 47.8 µM; in [12] it was 11.8 µM. Also, the inhibition at 25 µg/mL in experiment [2] stood at 59.8%; in [4], 83.2%; in experiment [5], 44.1%; in [7] it was 75.1%; in [10], 84.8%. For the same compound, in experiment [8], the EC50 was above 250 µg/mL.

`FC(F)(F)c1ccc(/C=N/Nc2nc(-c3ccc(Cl)c(Cl)c3)cs2)cc1`: the IC50 in experiment [1] was 10.4 µM; in experiment [3], above 60.1 µM; in experiment [6], 65.6 µM; in experiment [9] it was 6.57 µM; in experiment [11], 12.2 µM; in experiment [12], 4.23 µM. For the same compound, the inhibition at 25 µg/mL in experiment [2] came to 47.8%; in experiment [4], 96.4%; in [5], 98.2%; in experiment [7] it was 84%; in experiment [10], 83.5%. In [8], this compound came in with an EC50 above 250 µg/mL.

Take `FC(F)(F)c1ccc(/C=N/Nc2nc(-c3ccc(Cl)cc3)cs2)cc1`: the inhibition at 25 µg/mL is 50.5% in experiment [2]; 61.4% in experiment [4]; 67.7% in experiment [5]; 40.1% in experiment [7]; 33% in experiment [10].

For `FC(F)(F)c1ccc(/C=N/Nc2nc(-c3cccc4ccccc34)cs2)cc1`, the inhibition at 25 µg/mL in experiment [2] is 44.9%; in [4] it was 39.1%; in [5] it was 35.7%; in [7] it was 45.8%; in [10] it was 28.5%.

In the case of `COc1ccc(-c2cs/c(=N/N=C/c3ccc(C(F)(F)F)cc3)n2C)cc1`, the inhibition at 25 µg/mL in experiment [2] stood at 50.4%; in experiment [4], 67.8%; in experiment [5], 68.3%; in [7] it was 62.5%; in [10] it was 53.7%.

In the case of `O=[N+]([O-])c1ccc(-c2csc(N/N=C/c3ccc(C(F)(F)F)cc3)n2)cc1`, the IC50 in [1] was 27.3 µM; in experiment [3], 16.9 µM; in [6], 53.2 µM; in experiment [9], 7.41 µM; in [11] it was above 63.6 µM; in [12] it was 11.5 µM. The inhibition at 25 µg/mL in experiment [2] was 87.2%; in [4], 80.2%; in [5], 96.3%; in experiment [7], 59.3%; in experiment [10], 90%. For the same compound, the EC50 in experiment [8] was above 250 µg/mL.

As to `CNC(=S)N/N=C/c1ccc(C(F)(F)F)cc1`, the IC50 turned out to be 12.6 µM in experiment [1]; 13.2 µM in experiment [3]; 93.3 µM in experiment [6]; 20.8 µM in experiment [9]; 5.06 µM in experiment [11]; 17.2 µM in experiment [12]. For the same compound, the inhibition at 25 µg/mL in experiment [2] came to 82.6%; in experiment [4] it was 94.6%; in experiment [5], 93.3%; in [7], 88.7%; in experiment [10] it was 88.1%. Besides, the EC50 in [8] is above 250 µg/mL.

For `FC(F)(F)c1ccc(/C=N/NC(=S)Nc2ccccc2)cc1`, the inhibition at 25 µg/mL in experiment [2] came out at 71.2%; in [4], 37.7%; in experiment [5], 58.4%; in experiment [7] it was 74.7%; in experiment [10] it was 63.6%.

Regarding `FC(F)(F)c1ccc(/C=N/N=c2/scc(-c3ccc(Cl)cc3)n2-c2ccccc2)cc1`, the inhibition at 25 µg/mL turned out to be 59% in experiment [2]; 28.4% in experiment [4]; 87.8% in experiment [5]; 82.2% in experiment [7]; 58.7% in experiment [10].

Consider `COc1ccc(-c2cs/c(=N/N=C/c3ccc(C(F)(F)F)cc3)n2-c2ccccc2)cc1`, for which the inhibition at 25 µg/mL in experiment [2] was 59.2%; in experiment [4], 36.7%; in [5], 66.3%; in [7] it was 58.5%; in [10], 81.8%.
